Published values gathered from unrelated publications.
Each line is one published result; the experiments were not run side by side.
EGFR L858R/T790M: Epidermal growth factor receptor (EGFR, Homo sapiens, UniProt P00533, L858R/T790M)
EGFR: Epidermal growth factor receptor (EGFR, Homo sapiens, UniProt P00533)
EGFR T790M: Epidermal growth factor receptor (EGFR, Homo sapiens, UniProt P00533, T790M)
EGFR L858R: Epidermal growth factor receptor (EGFR, Homo sapiens, UniProt P00533, L858R)
EGFR G719C: Epidermal growth factor receptor (EGFR, Homo sapiens, UniProt P00533, G719C)
EGFR L861Q: Epidermal growth factor receptor (EGFR, Homo sapiens, UniProt P00533, L861Q)

C=C(Cl)C(=O)Nc1cc(Nc2nc(N3CCOCC3)c3sccc3n2)c(OC)cc1N(C)CCN(C)C
inhibition (EGFR L858R/T790M; enzyme activity; inhibitor; ELISA; 0.1 µM): 57.8%

Cc1sc(C(=O)NC2COC2)cc1-n1cc(NC(=O)Nc2c(F)cccc2Cl)cn1
remaining activity (EGFR; enzyme activity; inhibitor; 10 µM): 98.5%

COc1cc(Cl)c(C(=O)N[C@@H](CN[C@H]2CC[C@@H](N)CC2)Cc2ccc(C#N)cc2)cc1-c1ccc(CN[C@H](C)c2ccc(C)cc2)o1
remaining activity (EGFR; enzyme activity; inhibitor; 1 µM): 103%

CC(C)(O)[C@H]1CC[C@H](Nc2ccc3ncc(-c4cccc(C(F)(F)F)c4)n3n2)CC1
remaining activity (EGFR; enzyme activity; inhibitor; 1 µM): 80%

C[C@@H]1CCN(c2nccc(-c3cnn4ncccc34)n2)C1
remaining binding (EGFR L858R/T790M; binding; 1 µM): 76%

CC/C(=N\NC(=O)NCc1cccc(O)c1)c1ccc(O)c(C)c1O
inhibition (EGFR T790M; enzyme activity; inhibitor; 0.1 µM): 1.5%

COc1cc(-c2cc(-c3ccc(N4CCNCC4)cc3)cnc2N)cc(OC)c1OC
inhibition (EGFR L858R; enzyme activity; inhibitor; 1 µM): 76%

Cc1ccc(NC(=O)c2ccc(CN3CCN(C)CC3)cc2)cc1Nc1nc(-c2cccnc2)cs1
remaining signal (EGFR; cell-free assay; 0.5 µM): 99.6%

CC(C)[C@@H]1NC(=O)CCNC(=O)CCNC(=O)[C@H](Cc2ccc(O)cc2)NC(=O)[C@H](Cc2ccc(O)cc2)NC(=O)[C@H](Cc2ccccc2)NC(=O)[C@@H](Cc2ccc(O)cc2)NC(=O)CSC[C@@H](C(=O)NCC(N)=O)NC(=O)CCNC(=O)[C@H](CCCNC(=N)N)NC(=O)[C@H](CCCNC(=N)N)NC(=O)[C@H](Cc2ccc(O)cc2)NC(=O)[C@H](C(C)C)NC(=O)[C@H](C(C)C)NC(=O)[C@H](CC(N)=O)NC1=O
kon (EGFR; binding; SPR): 217000 M⁻¹ s⁻¹

CNCc1ccccc1-c1csc([C@H](C)Nc2nc(C)nc3cc(OC)c(OC)cc23)c1
remaining binding (EGFR L858R/T790M; cell-free assay; competition with immobilised ligand; 1 µM): 87%

Cc1ccc(C(=O)Nc2ccc(CN3CCN(C)CC3)c(C(F)(F)F)c2)cc1C#Cc1cnc2cccnn12
remaining signal (EGFR G719C; cell-free assay; 23.5 nM): 88%

Cc1ccc(C(=O)NCc2ccsc2)cc1C#Cc1cn(C(C)C)c2ncnc(N)c12
activity vs control (EGFR L858R; enzyme activity; inhibitor; 1 µM): 56%

NS(=O)(=O)c1cc(NC(=O)Cc2ccccc2)ccc1Oc1cccc(Cl)c1
remaining binding (EGFR G719C; cell-free assay; competition with immobilised ligand; 1 µM): 63%

CN(CCCC(F)(F)F)c1nccc(-c2cnn3ncccc23)n1
remaining binding (EGFR L861Q; binding; 1 µM): 73%

COc1cc2ncnc(Nc3ccc(Oc4ccccc4)cc3C)c2cc1OC
inhibition (EGFR; enzyme activity; inhibitor; 1 µM): 89%

Cc1cnc(NC2CCOCC2)nc1-n1cnc(C(=O)NC(CN)c2cc(F)cc(Cl)c2)c1 (stereo not drawn)
remaining activity (EGFR T790M; enzyme activity; inhibitor; radiometric; 1 µM): 98%

CCN(CC)CCNC(=O)c1c(C)[nH]c(/C=C2\C(=O)Nc3ccc(Cl)cc32)c1C
remaining signal (EGFR; cell-free assay; 0.5 µM): 97%

N#Cc1ccc(Nc2ccc3[nH]c(=O)[nH]c3c2)c(Cl)c1
remaining binding (Epidermal growth factor receptor (EGFR, Homo sapiens, UniProt P00533, del747-750/T751S); cell-free assay; competition with immobilised ligand; 1 µM): 100%

N#C/C(=C\c1ccc(O)c(O)c1)C(=O)NCc1ccccc1
remaining signal (EGFR; cell-free assay; 0.5 µM): 72.4%

Nc1ncnc2occ(-c3ccc(NC(=O)Nc4cc(C(F)(F)F)ccc4F)cc3)c12
remaining signal (EGFR G719C; cell-free assay; 20 µM): 4.2%

CN(C)C(=O)Cn1cc(-c2nc(C3(c4ccc(-c5cnc(N)nc5)cc4)CC3)no2)cn1
remaining binding (Epidermal growth factor receptor (EGFR, Homo sapiens, UniProt P00533, A750P/del747-749); cell-free assay; competition with immobilised ligand; 1 µM): 80%

N[C@@H]1CCN(c2nccc(-c3cnn4ncccc34)n2)C1
remaining binding (EGFR L861Q; binding; 1 µM): 92%

O=C(O)c1cc(-c2ccc(C3CCNCC3)cc2)c2ccc(-c3ccc(C(F)(F)F)cc3)cc2c1
remaining binding (Epidermal growth factor receptor (EGFR, Homo sapiens, UniProt P00533, G719S); cell-free assay; competition with immobilised ligand; 1 µM): 100%

CCC(=O)Nc1cc(Nc2nc(N3CCc4sccc4C3)c3cccnc3n2)c(OC)cc1N1CCSCC1
inhibition (EGFR L858R/T790M; enzyme activity; inhibitor; ELISA; 0.1 µM): 28.8%

CCCCN(CCCC)C(=O)CN1C[C@@H](c2cc(OC)c3c(c2)OCO3)[C@H](C(=O)O)[C@H]1CC(C)(C)CCC
remaining binding (Epidermal growth factor receptor (EGFR, Homo sapiens, UniProt P00533, del747-752/P753S); cell-free assay; competition with immobilised ligand; 1 µM): 75.9%

C=CC(=O)Nc1cccc(Oc2nc(Nc3ccc(N4CCN(C)CC4)cc3)nc3ccsc23)c1
inhibition (EGFR L858R/T790M; enzyme activity; inhibitor; ELISA; 0.1 µM): 98.4%

COc1cc(-c2cn(C3CCc4ccccc4N(CC(F)(F)F)C3=O)nn2)ccc1-n1ccc(C)n1 (stereo not drawn)
remaining binding (Epidermal growth factor receptor (EGFR, Homo sapiens, UniProt P00533, del746-750); cell-free assay; competition with immobilised ligand; 1 µM): 100%

Cc1ccc(NC(=O)c2ccc(C)c(C(F)(F)F)c2)cc1C#Cc1nn(C2CCC(O)CC2)c2ncnc(N)c12 (stereo not drawn)
remaining signal (EGFR T790M; cell-free assay; 10 µM): 4%

Cc1cc(NC(=O)c2cccc3cc(-c4cccc5[nH]nc(N)c45)ccc23)ccc1F
activity vs control (EGFR T790M; enzyme activity; inhibitor; 0.1 µM): 98%

O=C(Nc1ccc(Oc2ccc(F)cc2)cc1)N1CCc2ncccc2[C@H]1c1ccc(F)cc1
remaining binding (Epidermal growth factor receptor (EGFR, Homo sapiens, UniProt P00533, del752-759); cell-free assay; competition with immobilised ligand; 1 µM): 80%
